# Assay results reported in ChEMBL document CHEMBL5376013, “Design, synthesis and biological evaluation of novel morpholinopyrimidine-5-carbonitrile derivatives as dual PI3K/mTOR inhibitors” (RSC Med Chem, 2024).
# Experiments:
# Type in all cases: functional
# Details in all cases: read-out: GI
# NCI-H23 = test: Antitumor activity against human NCI-H23 cells assessed as growth inhibition at 10 uM relative to control
# Outline: (§1)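 After drug addition, plates were incubated 48 h at 37 °C under 5% CO2. Adherent cells were fixed with cold TCA (10% final, 60 min, 4 °C) and suspension cells with 16% final TCA. Staining used 0.4% SRB in 1% acetic acid, solubilized in 10 mM trizma, read at A515. Percent growth was calculated from time-zero, control and treated absorbances.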
# MOLT-4 = test: Antitumor activity against human MOLT-4 cells assessed as growth inhibition at 10 uM relative to control; outline: as §1
# NCI-H322M = test: Antitumor activity against human NCI-H322M cells assessed as growth inhibition at 10 uM relative to control; outline: as §1
# NCI-H522 = test: Antitumor activity against human NCI-H522 cells assessed as growth inhibition at 10 uM relative to control; outline: as §1
# K562 = test: Antitumor activity against human K562 cells assessed as growth inhibition at 10 uM relative to control; outline: as §1
# SF-539 = test: Antitumor activity against human SF-539 cells assessed as growth inhibition at 10 uM relative to control; outline: as §1
# HCT-116 = test: Antitumor activity against human HCT-116 cells assessed as growth inhibition at 10 uM relative to control; outline: as §1
# SK-MEL-2 = test: Antitumor activity against human SK-MEL-2 cells assessed as growth inhibition at 10 uM relative to control; outline: as §1
# UO-31 = test: Antitumor activity against human UO-31 cells assessed as growth inhibition at 10 uM relative to control
# Outline: (§2)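 Drug exposure 48 h at 37 °C, 5% CO2. Adherent cells fixed with cold TCA (10% final), suspension cells with TCA (16% final). Stained with 0.4% SRB in 1% acetic acid, dissolved in 10 mM Tris, A515. Growth relative to time-zero and untreated control.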
# SNB-75 = test: Antitumor activity against human SNB-75 cells assessed as growth inhibition at 10 uM relative to control; outline: as §2
# HCC 2998 = test: Antitumor activity against human HCC 2998 cells assessed as growth inhibition at 10 uM relative to control; outline: as §1
# LOX IMVI = test: Antitumor activity against human LOX IMVI cells assessed as growth inhibition at 10 uM relative to control; outline: as §1
# RXF 393 = test: Antitumor activity against human RXF 393 cells assessed as growth inhibition at 10 uM relative to control; outline: as §1
# KM12 = test: Antitumor activity against human KM12 cells assessed as growth inhibition at 10 uM relative to control; outline: as §1
# EKVX = test: Antitumor activity against human EKVX cells assessed as growth inhibition at 10 uM relative to control; outline: as §1
# HT-29 = test: Antitumor activity against human HT-29 cells assessed as growth inhibition at 10 uM relative to control; outline: as §1
# RPMI-8226 = test: Antitumor activity against human RPMI-8226 cells assessed as growth inhibition at 10 uM relative to control; outline: as §1
# NCI-H226 = test: Antitumor activity against human NCI-H226 cells assessed as growth inhibition at 10 uM relative to control; outline: as §1
# MDA-MB-435 = test: Antitumor activity against human MDA-MB-435 cells assessed as growth inhibition at 10 uM relative to control; outline: as §1
# Hs-578T = test: Antitumor activity against human Hs-578T cells assessed as growth inhibition at 10 uM relative to control; outline: as §1
# 786-0 = test: Antitumor activity against human 786-0 cells assessed as growth inhibition at 10 uM relative to control; outline: as §1
# IGROV-1 = test: Antitumor activity against human IGROV-1 cells assessed as growth inhibition at 10 uM relative to control; outline: as §1
# MCF7 = test: Antitumor activity against human MCF7 cells assessed as growth inhibition at 10 uM relative to control; outline: as §1
# COLO 205 = test: Antitumor activity against human COLO 205 cells assessed as growth inhibition at 10 uM relative to control; outline: as §1
# T47D = test: Antitumor activity against human T47D cells assessed as growth inhibition at 10 uM relative to control; outline: as §2
# HL-60 = test: Antitumor activity against human HL-60 cells assessed as growth inhibition at 10 uM relative to control; outline: as §1
# SW-620 = test: Antitumor activity against human SW-620 cells assessed as growth inhibition at 10 uM relative to control; outline: as §2
# SK-MEL-28 = test: Antitumor activity against human SK-MEL-28 cells assessed as growth inhibition at 10 uM relative to control; outline: as §2
# NCI-H460 = test: Antitumor activity against human NCI-H460 cells assessed as growth inhibition at 10 uM relative to control; outline: as §1
# SNB-19 = test: Antitumor activity against human SNB-19 cells assessed as growth inhibition at 10 uM relative to control; outline: as §2
# CCRF-CEM = test: Antitumor activity against human CCRF-CEM cells assessed as growth inhibition at 10 uM relative to control; outline: as §1
# BT-549 = test: Antitumor activity against human BT-549 cells assessed as growth inhibition at 10 uM relative to control; outline: as §1
# MDA-MB-231 = test: Antitumor activity against human MDA-MB-231 cells assessed as growth inhibition at 10 uM relative to control; outline: as §1
# HCT-15 = test: Antitumor activity against human HCT-15 cells assessed as growth inhibition at 10 uM relative to control; outline: as §1
# SK-MEL-5 = test: Antitumor activity against human SK-MEL-5 cells assessed as growth inhibition at 10 uM relative to control; outline: as §2
# Malme-3M = test: Antitumor activity against human Malme-3M cells assessed as growth inhibition at 10 uM relative to control; outline: as §1
# A549 = test: Antitumor activity against human A549 cells assessed as growth inhibition at 10 uM relative to control; outline: as §1
# OVCAR-8 = test: Antitumor activity against human OVCAR-8 cells assessed as growth inhibition at 10 uM relative to control; outline: as §1
# HOP-62 = test: Antitumor activity against human HOP-62 cells assessed as growth inhibition at 10 uM relative to control; outline: as §1
# U-251 = test: Antitumor activity against human U-251 cells assessed as growth inhibition at 10 uM relative to control; outline: as §2
# OVCAR-5 = test: Antitumor activity against human OVCAR-5 cells assessed as growth inhibition at 10 uM relative to control; outline: as §1
# SR = test: Antitumor activity against human SR cells assessed as growth inhibition at 10 uM relative to control; outline: as §2
# CAKI-1 = test: Antitumor activity against human CAKI-1 cells assessed as growth inhibition at 10 uM relative to control; outline: as §1
# OVCAR-3 = test: Antitumor activity against human OVCAR-3 cells assessed as growth inhibition at 10 uM relative to control; outline: as §1
# MDA-MB-468 = test: Antitumor activity against human MDA-MB-468 cells assessed as growth inhibition at 10 uM relative to control; outline: as §1
# SN12C = test: Antitumor activity against human SN12C cells assessed as growth inhibition at 10 uM relative to control; outline: as §2
smiles,measurement,setting,value
N#Cc1c(-c2ccc(Cl)cc2)nc(N/N=C/c2cccc([N+](=O)[O-])c2)nc1N1CCOCC1,inhibition of growth at 10 µM,NCI-H23,< 1%
same,inhibition of growth at 10 µM,MOLT-4,36.6%
same,inhibition of growth at 10 µM,NCI-H322M,14.3%
same,inhibition of growth at 10 µM,NCI-H522,24.1%
same,inhibition of growth at 10 µM,K562,33.6%
same,inhibition of growth at 10 µM,SF-539,17.7%
same,inhibition of growth at 10 µM,HCT-116,20.1%
same,inhibition of growth at 10 µM,SK-MEL-2,10.4%
same,inhibition of growth at 10 µM,UO-31,65.1%
same,inhibition of growth at 10 µM,SNB-75,33.4%
same,inhibition of growth at 10 µM,HCC 2998,< 1%
same,inhibition of growth at 10 µM,LOX IMVI,26%
same,inhibition of growth at 10 µM,RXF 393,56.6%
same,inhibition of growth at 10 µM,KM12,< 1%
same,inhibition of growth at 10 µM,EKVX,33.8%
same,inhibition of growth at 10 µM,HT-29,< 1%
same,inhibition of growth at 10 µM,RPMI-8226,43.4%
same,inhibition of growth at 10 µM,NCI-H226,28.7%
same,inhibition of growth at 10 µM,MDA-MB-435,12.1%
same,inhibition of growth at 10 µM,Hs-578T,< 1%
same,inhibition of growth at 10 µM,786-0,13.2%
same,inhibition of growth at 10 µM,IGROV-1,28.1%
same,inhibition of growth at 10 µM,MCF7,< 25.6%
same,inhibition of growth at 10 µM,COLO 205,14.6%
same,inhibition of growth at 10 µM,T47D,42%
same,inhibition of growth at 10 µM,HL-60,13.5%
same,inhibition of growth at 10 µM,SW-620,< 1%
same,inhibition of growth at 10 µM,SK-MEL-28,10.2%
same,inhibition of growth at 10 µM,NCI-H460,14.5%
same,inhibition of growth at 10 µM,SNB-19,10%
same,inhibition of growth at 10 µM,CCRF-CEM,25.3%
same,inhibition of growth at 10 µM,BT-549,27.6%
same,inhibition of growth at 10 µM,MDA-MB-231,17.6%
same,inhibition of growth at 10 µM,HCT-15,23%
same,inhibition of growth at 10 µM,SK-MEL-5,14.9%
same,inhibition of growth at 10 µM,Malme-3M,< 1%
same,inhibition of growth at 10 µM,A549,27.2%
same,inhibition of growth at 10 µM,OVCAR-8,12.5%
same,inhibition of growth at 10 µM,HOP-62,< 1%
same,inhibition of growth at 10 µM,U-251,40.1%
same,inhibition of growth at 10 µM,OVCAR-5,10.2%
same,inhibition of growth at 10 µM,SR,42.5%
same,inhibition of growth at 10 µM,CAKI-1,28.1%
same,inhibition of growth at 10 µM,OVCAR-3,11.2%
same,inhibition of growth at 10 µM,MDA-MB-468,26.1%
same,inhibition of growth at 10 µM,SN12C,10.6%
N#Cc1c(-c2ccc(Cl)cc2)nc(N/N=C/c2cccc(F)c2)nc1N1CCOCC1,inhibition of growth at 10 µM,NCI-H23,< 1%
same,inhibition of growth at 10 µM,MOLT-4,25.9%
same,inhibition of growth at 10 µM,NCI-H322M,< 1%
same,inhibition of growth at 10 µM,NCI-H522,11.6%
same,inhibition of growth at 10 µM,K562,15%
same,inhibition of growth at 10 µM,SF-539,< 1%
same,inhibition of growth at 10 µM,HCT-116,< 1%
same,inhibition of growth at 10 µM,SK-MEL-2,< 1%
same,inhibition of growth at 10 µM,UO-31,37.5%
same,inhibition of growth at 10 µM,SNB-75,35.8%
same,inhibition of growth at 10 µM,HCC 2998,< 1%
same,inhibition of growth at 10 µM,LOX IMVI,11.8%
same,inhibition of growth at 10 µM,RXF 393,< 1%
same,inhibition of growth at 10 µM,KM12,16%
same,inhibition of growth at 10 µM,EKVX,26.2%
same,inhibition of growth at 10 µM,HT-29,30%
same,inhibition of growth at 10 µM,RPMI-8226,22.3%
same,inhibition of growth at 10 µM,NCI-H226,< 1%
same,inhibition of growth at 10 µM,MDA-MB-435,< 1%
same,inhibition of growth at 10 µM,Hs-578T,< 1%
same,inhibition of growth at 10 µM,786-0,< 1%
same,inhibition of growth at 10 µM,IGROV-1,17.4%
same,inhibition of growth at 10 µM,MCF7,< 12.4%
same,inhibition of growth at 10 µM,COLO 205,27.2%
same,inhibition of growth at 10 µM,T47D,11.2%
same,inhibition of growth at 10 µM,HL-60,< 1%
same,inhibition of growth at 10 µM,SW-620,< 1%
same,inhibition of growth at 10 µM,SK-MEL-28,< 1%
same,inhibition of growth at 10 µM,NCI-H460,< 1%
same,inhibition of growth at 10 µM,SNB-19,< 1%
same,inhibition of growth at 10 µM,CCRF-CEM,19.6%
same,inhibition of growth at 10 µM,BT-549,< 1%
same,inhibition of growth at 10 µM,MDA-MB-231,< 1%
same,inhibition of growth at 10 µM,HCT-15,21.3%
same,inhibition of growth at 10 µM,SK-MEL-5,< 1%
same,inhibition of growth at 10 µM,Malme-3M,< 1%
same,inhibition of growth at 10 µM,A549,< 1%
same,inhibition of growth at 10 µM,OVCAR-8,< 1%
same,inhibition of growth at 10 µM,HOP-62,10.3%
same,inhibition of growth at 10 µM,U-251,21.1%
same,inhibition of growth at 10 µM,OVCAR-5,< 1%
same,inhibition of growth at 10 µM,SR,< 1%
same,inhibition of growth at 10 µM,CAKI-1,13.7%
same,inhibition of growth at 10 µM,OVCAR-3,< 1%
same,inhibition of growth at 10 µM,MDA-MB-468,< 1%
same,inhibition of growth at 10 µM,SN12C,< 1%
